In ChEMBL document CHEMBL1150774, “1-[(Imidazolidin-2-yl)imino]indazole. Highly alpha 2/I1 selective agonist: synthesis, X-ray structure, and biological activity” (J Med Chem, 2008):
Activity calls are given as the source filed them. The rule behind the calls is not given here.

Tests used:
[1] = Displacement of [3H][…] from alpha2 adrenoceptor in Sprague-Dawley rat brain
Procedure, shortened: (§1)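 Crude P2 membranes from male rat brain (250-280 g), washed and stored at -70 °C. 0.2-0.3 mg protein incubated with 11 concentrations (0.01 nM to 100 µM) plus 1 nM [3H]2BFI (I2) or 1 nM [3H]RX821002 (α2). Nonspecific binding: 10 µM BU224 (I2) or 10 µM rauwolscine (α2). Run in triplicate, 45 min at room temperature. Ki by Cheng-Prusoff, 3-4 experiments.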

Nischarin = Nischarin (Rattus norvegicus, UniProt Q4G017); test: Displacement of [3H]clonidine from imidazoline 1 receptor in Sprague-Dawley rat kidney
Procedure, shortened: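 Crude P2 membranes from male rat kidney (250-280 g), 0.2-0.5 mg protein. Labelled with 3 nM [3H]clonidine; 10 µM rauwolscine present to block α2 sites; specific binding defined by 10 µM rilmenidine. 11 test concentrations. 50 mM Tris-HCl pH 7.4, 45 min at room temperature. Filtration, scintillation counting; IC50 is displacement of 50% of specific binding.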

[2] = Displacement of [3H]2BFI from imidazoline 2 receptor in Sprague-Dawley rat brain; procedure, shortened: as §1
Rattus norvegicus [3] = organism: Rattus norvegicus; test: Selectivity for Sprague-Dawley rat alpha 2 adrenoceptor over Sprague-Dawley rat imidazoline 1 receptor
Rattus norvegicus [4] = test: Hypotensive activity in Wistar rat assessed as decrease in mean arterial blood pressure at 0.1 mg/kg, iv after 10 mins; assay type: functional
Procedure, shortened: (§2)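 Male rats (200-250 g) anaesthetised with thiopental 70 mg/kg ip, then maintained at 30 (µg/kg)/min. Saline-thiopental infusion at 1.2 mL/h; 40 min recovery, then 40 min saline. Compound given as iv bolus at 0.1 mg/kg. MAP and HR recorded directly at 100 Hz. ΔMAP and ΔHR taken relative to time 0; 4-7 experiments; repeated-measures ANOVA.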

Rattus norvegicus [5] = test: Hypotensive activity in Wistar rat assessed as decrease in heart rate at 0.1 mg/kg, iv after 10 mins; assay type: functional; procedure, shortened: as §2
Rattus norvegicus [6] = test: Hypotensive activity in Wistar rat assessed as decrease in mean arterial blood pressure at 0.1 mg/kg, iv after 30 mins; assay type: functional; procedure, shortened: as §2
Rattus norvegicus [7] = test: Hypotensive activity in Wistar rat assessed as decrease in heart rate at 0.1 mg/kg, iv after 30 mins; assay type: functional; procedure, shortened: as §2
Rattus norvegicus [8] = test: Hypotensive activity in Wistar rat assessed as decrease in mean arterial blood pressure at 0.1 mg/kg, iv after 60 mins; assay type: functional; procedure, shortened: as §2
Rattus norvegicus [9] = test: Hypotensive activity in Wistar rat assessed as decrease in heart rate at 0.1 mg/kg, iv after 60 mins; assay type: functional; procedure, shortened: as §2
Rattus norvegicus [10] = test: Hypotensive activity in Wistar rat assessed as decrease in mean arterial blood pressure at 0.1 mg/kg, iv after 90 mins; assay type: functional; procedure, shortened: as §2
Rattus norvegicus [11] = test: Hypotensive activity in Wistar rat assessed as decrease in heart rate at 0.1 mg/kg, iv after 90 mins; assay type: functional; procedure, shortened: as §2
Rattus norvegicus [12] = test: Reversal of hypotensive activity in Wistar rat at 10 mg/kg, iv in presence of RX821002; assay type: functional, organism-based; set-up: dose 10 mg/kg
Rattus norvegicus [13] = organism: Rattus norvegicus; test: Hypotensive activity in Wistar rat assessed as mean arterial blood pressure; assay type: functional

Chain of Nischarin (Q4G017 whole entry): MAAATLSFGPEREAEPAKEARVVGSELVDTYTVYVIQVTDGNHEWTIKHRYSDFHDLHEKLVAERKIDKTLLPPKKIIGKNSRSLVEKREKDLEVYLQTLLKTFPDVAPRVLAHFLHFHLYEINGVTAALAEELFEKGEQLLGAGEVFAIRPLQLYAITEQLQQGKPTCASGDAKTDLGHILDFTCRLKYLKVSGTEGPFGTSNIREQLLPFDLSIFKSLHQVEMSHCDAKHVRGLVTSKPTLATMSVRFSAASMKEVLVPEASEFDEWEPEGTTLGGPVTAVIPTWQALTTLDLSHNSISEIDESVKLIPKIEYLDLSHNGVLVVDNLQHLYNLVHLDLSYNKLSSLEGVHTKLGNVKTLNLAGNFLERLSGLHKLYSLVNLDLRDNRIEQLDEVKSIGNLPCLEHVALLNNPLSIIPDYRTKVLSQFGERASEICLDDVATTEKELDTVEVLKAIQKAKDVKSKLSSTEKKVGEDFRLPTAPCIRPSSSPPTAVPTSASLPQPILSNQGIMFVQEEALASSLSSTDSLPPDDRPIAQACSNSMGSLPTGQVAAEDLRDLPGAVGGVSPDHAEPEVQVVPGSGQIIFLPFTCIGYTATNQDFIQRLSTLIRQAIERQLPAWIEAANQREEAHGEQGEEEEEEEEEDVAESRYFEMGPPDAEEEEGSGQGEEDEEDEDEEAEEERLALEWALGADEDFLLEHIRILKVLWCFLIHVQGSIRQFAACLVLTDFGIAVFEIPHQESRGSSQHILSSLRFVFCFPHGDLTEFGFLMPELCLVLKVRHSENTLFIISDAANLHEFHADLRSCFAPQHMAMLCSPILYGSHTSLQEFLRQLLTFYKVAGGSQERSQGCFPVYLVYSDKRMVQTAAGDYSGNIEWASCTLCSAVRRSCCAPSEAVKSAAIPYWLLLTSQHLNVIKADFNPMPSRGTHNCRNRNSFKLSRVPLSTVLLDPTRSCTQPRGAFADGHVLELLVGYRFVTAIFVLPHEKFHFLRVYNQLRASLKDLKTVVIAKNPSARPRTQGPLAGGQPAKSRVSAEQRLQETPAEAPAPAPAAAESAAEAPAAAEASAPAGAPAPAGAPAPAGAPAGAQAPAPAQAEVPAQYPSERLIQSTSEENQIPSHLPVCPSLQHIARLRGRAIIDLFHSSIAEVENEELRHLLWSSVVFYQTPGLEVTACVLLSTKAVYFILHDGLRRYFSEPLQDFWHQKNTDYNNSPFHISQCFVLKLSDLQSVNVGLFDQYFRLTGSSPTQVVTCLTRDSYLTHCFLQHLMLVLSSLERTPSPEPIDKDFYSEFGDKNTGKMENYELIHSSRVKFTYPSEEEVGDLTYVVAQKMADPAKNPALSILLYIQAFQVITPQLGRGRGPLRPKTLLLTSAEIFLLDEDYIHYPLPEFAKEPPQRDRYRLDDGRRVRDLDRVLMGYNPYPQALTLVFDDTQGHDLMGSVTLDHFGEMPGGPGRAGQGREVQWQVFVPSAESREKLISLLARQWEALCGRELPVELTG

c1ccc2c(c1)ncn2N=C1NCCN1 showed a Ki [1] of 6.02 µM, an IC50 (Nischarin) of over 100 µM and a Ki [2] of over 10 µM. It also gave a Selectivity ratio (Rattus norvegicus [3]) of over 16.6.

For Cc1ccc2c(cnn2N=C2NCCN2)c1.Cl, the Ki [1] was 0.0442 µM, the IC50 (Nischarin) was 20.3 µM and the Ki [2] was 7.16 µM. It also gave an Activity (Rattus norvegicus [4]) of -4.1 mmHg, an Activity (Rattus norvegicus [5]) of -104.2 bpm and an Activity (Rattus norvegicus [6]) of -3.6 mmHg. For the same molecule, the Activity (Rattus norvegicus [7]) was -3.2 bpm, the Activity (Rattus norvegicus [8]) was -4.6 mmHg and the Activity (Rattus norvegicus [9]) was -1 bpm. For the same molecule, the Activity (Rattus norvegicus [10]) was -4.9 mmHg, the Activity (Rattus norvegicus [11]) was -3 bpm and the Selectivity ratio (Rattus norvegicus [3]) was 460.

Cc1cc2ncn(N=C3NCCN3)c2cc1C gave a Ki [1] of 10.1 µM and a Ki [2] of over 10 µM.

In the case of Cl.c1ccc(-c2nn(N=C3NCCN3)c3ccccc23)cc1, the Ki [1] is reported as 25.8 µM, the IC50 (Nischarin) is reported as 76.5 µM and the Ki [2] is reported as 0.684 µM. For the same molecule, the Activity (Rattus norvegicus [4]) was -4.1 mmHg, the Activity (Rattus norvegicus [5]) was -17.7 bpm and the Activity (Rattus norvegicus [6]) was -7.6 mmHg. It also gave an Activity (Rattus norvegicus [7]) of -10.1 bpm, an Activity (Rattus norvegicus [8]) of -10 mmHg and an Activity (Rattus norvegicus [9]) of -11.1 bpm. For the same molecule, the Activity (Rattus norvegicus [10]) was -11.4 mmHg, the Activity (Rattus norvegicus [11]) was -12.7 bpm and the Selectivity ratio (Rattus norvegicus [3]) was 2.96.

For Cl.Clc1cccc2c1cnn2N=C1NCCN1, the Ki [1] was 0.0616 µM, the IC50 (Nischarin) was 31.5 µM and the Ki [2] was 11.1 µM. The Activity (Rattus norvegicus [4]) was -10.9 mmHg, the Activity (Rattus norvegicus [5]) was -60.8 bpm and the Activity (Rattus norvegicus [6]) was -14 mmHg. The Activity (Rattus norvegicus [7]) was -32.2 bpm, the Activity (Rattus norvegicus [8]) was -12.3 mmHg and the Activity (Rattus norvegicus [9]) was -24.3 bpm. The Activity (Rattus norvegicus [10]) was -10.9 mmHg, the Activity (Rattus norvegicus [11]) was -19 bpm and the Selectivity ratio (Rattus norvegicus [3]) was 511.

With COc1cccc2c1cnn2N=C1NCCN1.Cl the Ki [1] was 69.6 µM, the IC50 (Nischarin) was 13.5 µM and the Ki [2] was 5.98 µM. The Activity (Rattus norvegicus [4]) was -3.7 mmHg, the Activity (Rattus norvegicus [5]) was -18.6 bpm and the Activity (Rattus norvegicus [6]) was -7.6 mmHg. For the same molecule, the Activity (Rattus norvegicus [7]) was -9.7 bpm, the Activity (Rattus norvegicus [8]) was -11 mmHg and the Activity (Rattus norvegicus [9]) was -12.5 bpm. For the same molecule, the Activity (Rattus norvegicus [10]) was -12.9 mmHg, the Activity (Rattus norvegicus [11]) was -11.6 bpm and the Selectivity ratio (Rattus norvegicus [3]) was 0.19.

Cc1ccc2cnn(N=C3NCCN3)c2c1.Cl gave a Ki [1] of 0.0491 µM, a Ki [2] of 19.2 µM and an Activity (Rattus norvegicus [4]) of -13.2 mmHg. It also gave an Activity (Rattus norvegicus [5]) of -71.8 bpm, an Activity (Rattus norvegicus [6]) of -23.4 mmHg and an Activity (Rattus norvegicus [7]) of -43.5 bpm. The Activity (Rattus norvegicus [8]) was -20.8 mmHg, the Activity (Rattus norvegicus [9]) was -26.4 bpm and the Activity (Rattus norvegicus [10]) was -11 mmHg. It also gave an Activity (Rattus norvegicus [11]) of -22.2 bpm.

Cc1nn(N=C2NCCN2)c2ccccc12 gave a Ki [1] of 71.1 µM.

Molecule c1ccc2nn(N=C3NCCN3)cc2c1 has a Ki [1] of 78.3 µM and a Ki [2] of 77.8 µM.

For Clc1cccc2nn(N=C3NCCN3)cc12, the Ki [1] was 3.14 µM, the IC50 (Nischarin) was 47.8 µM and the Ki [2] was 13.1 µM. The Selectivity ratio (Rattus norvegicus [3]) was 15.3.

Cc1cccc2nn(N=C3NCCN3)cc12 gave a Ki [1] of 11.8 µM and a Ki [2] of 35.1 µM.

In the case of Cc1cccc2c1cnn2N=C1NCCN1.Cl, the Ki [1] is reported as 0.0371 µM, the IC50 (Nischarin) is reported as 38.5 µM and the Ki [2] is reported as 10.4 µM. For the same molecule, the Activity (Rattus norvegicus [4]) was -17.7 mmHg, the Activity (Rattus norvegicus [5]) was -104.2 bpm and the Activity (Rattus norvegicus [6]) was -29 mmHg. It also gave an Activity (Rattus norvegicus [7]) of -88.3 bpm, an Activity (Rattus norvegicus [8]) of -14.1 mmHg and an Activity (Rattus norvegicus [9]) of -22.7 bpm. It also gave an Activity (Rattus norvegicus [10]) of -10.1 mmHg, an Activity (Rattus norvegicus [11]) of -2.1 bpm and a Selectivity ratio (Rattus norvegicus [3]) of 1040.

With Cc1ccc2nn(N=C3NCCN3)cc2c1 the Ki [1] was 45.6 µM, the IC50 (Nischarin) was 13.4 µM and the Ki [2] was 11.4 µM. For the same molecule, the Selectivity ratio (Rattus norvegicus [3]) was 0.29.

In the case of Cc1ccc2cn(N=C3NCCN3)nc2c1, the Ki [1] is reported as 50.7 µM, the IC50 (Nischarin) is reported as 19.7 µM and the Ki [2] is reported as 42.9 µM. The Selectivity ratio (Rattus norvegicus [3]) was 0.39.

c1ccc2c(c1)nnn2N=C1NCCN1 showed a Ki [1] of over 10 µM, an IC50 (Nischarin) of 84.6 µM and a Ki [2] of over 10 µM. For the same molecule, the Selectivity ratio (Rattus norvegicus [3]) was under 8.46.

Molecule Cl.Clc1ccc2c(cnn2N=C2NCCN2)c1 has a Ki [1] of 0.114 µM, an IC50 (Nischarin) of 17 µM and a Ki [2] of 20.6 µM. It also gave an Activity (Rattus norvegicus [4]) of -0.2 mmHg, an Activity (Rattus norvegicus [5]) of 0.6 bpm and an Activity (Rattus norvegicus [6]) of -1.4 mmHg. For the same molecule, the Activity (Rattus norvegicus [7]) was 7.2 bpm, the Activity (Rattus norvegicus [8]) was -2.8 mmHg and the Activity (Rattus norvegicus [9]) was 12.8 bpm. The Activity (Rattus norvegicus [10]) was -1.1 mmHg, the Activity (Rattus norvegicus [11]) was 28.6 bpm and the Selectivity ratio (Rattus norvegicus [3]) was 149.

In the case of Cc1cccc2cnn(N=C3NCCN3)c12.Cl, the Ki [1] is reported as 0.0535 µM, the IC50 (Nischarin) is reported as 0.387 µM and the Ki [2] is reported as 2.52 µM. The Activity (Rattus norvegicus [4]) was -14.8 mmHg, the Activity (Rattus norvegicus [5]) was -110 bpm and the Activity (Rattus norvegicus [6]) was -40.6 mmHg. It also gave an Activity (Rattus norvegicus [7]) of -115 bpm, an Activity (Rattus norvegicus [8]) of -43.5 mmHg and an Activity (Rattus norvegicus [9]) of -122.9 bpm. The Activity (Rattus norvegicus [10]) was -43.2 mmHg, the Activity (Rattus norvegicus [11]) was -119.9 bpm and the Activity (Rattus norvegicus [12]) was “Active”. The ED50 (Rattus norvegicus [13]) was 0.6 µg/kg and the Selectivity ratio (Rattus norvegicus [3]) was 7.23.

With COc1ccc2cnn(N=C3NCCN3)c2c1.Cl the Ki [1] was 0.0962 µM, the Ki [2] was 33.6 µM and the Activity (Rattus norvegicus [4]) was -16.5 mmHg. The Activity (Rattus norvegicus [5]) was -33 bpm, the Activity (Rattus norvegicus [6]) was -17.1 mmHg and the Activity (Rattus norvegicus [7]) was -23.6 bpm. For the same molecule, the Activity (Rattus norvegicus [8]) was -11.6 mmHg, the Activity (Rattus norvegicus [9]) was -4.1 bpm and the Activity (Rattus norvegicus [10]) was -5.3 mmHg. It also gave an Activity (Rattus norvegicus [11]) of 14.3 bpm.

Clc1ccc2nn(N=C3NCCN3)cc2c1 showed a Ki [1] of 74.1 µM, an IC50 (Nischarin) of 24.7 µM and a Ki [2] of 33.2 µM. For the same molecule, the Selectivity ratio (Rattus norvegicus [3]) was 0.33.

Cl.c1ccc2c(c1)cnn2N=C1NCCN1 [MARSANIDINE HYDROCHLORIDE] showed a Ki [1] of 0.0141 µM, an IC50 (Nischarin) of 54.5 µM and a Ki [2] of 16.9 µM. It also gave an Activity (Rattus norvegicus [4]) of -6.9 mmHg, an Activity (Rattus norvegicus [5]) of -48.5 bpm and an Activity (Rattus norvegicus [6]) of -30.9 mmHg. For the same molecule, the Activity (Rattus norvegicus [7]) was -49 bpm, the Activity (Rattus norvegicus [8]) was -29 mmHg and the Activity (Rattus norvegicus [9]) was -31.4 bpm. The Activity (Rattus norvegicus [10]) was -22.1 mmHg, the Activity (Rattus norvegicus [11]) was -9.7 bpm and the Selectivity ratio (Rattus norvegicus [3]) was 3880.
